Source: PubChem BioAssay (several laboratories)
TAAR1 agonist = agonists of human TAAR1; CHO RD-HGA16 TAAR1, Fluo-8 calcium fluorescence; vehicle wells 0%, saturating PEA agonist 100%; 360,000 compounds, 0.99% hits; Q96RJ0; activation, % at 3 µM; AID 624467;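 active means activation above the mean activation of all test compounds in the run plus 3 SD, cut at about 38% in these data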
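Assay system: CHO-derived RD-HGA16 cells with stable Gα16 and human TAAR1; timing: 17-24 h seeding, 75 min 37 °C dye, 30 min RT; read-out: % activation from peak over basal fluorescence ratio, DMSO-to-PEA scaled; measured by: kinetic Fluo-8 calcium fluorescence; benchmarks: low control DMSO, high control PEA (EC100); doses: 3 µM single concentration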
TAAR1 antagonist = antagonists of human TAAR1; inhibition, % at 3 µM; Q96RJ0; AID 624466; CHO RD-HGA16 TAAR1, Fluo-8 calcium fluorescence, antagonist; 360,000 compounds, 1.5% hits;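 active means inhibition above a per-plate cutoff, the mean inhibition of test compounds on that plate plus 3 SD, cut at about 49% in these data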
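Test system: hTAAR1-expressing CHO RD-HGA16 cells, Gα16-coupled; Probe or stimulus: EC80 β-phenethylamine stimulus; Compound dosing: single nominal final test compound concentration of 3 µM; Timing: 140 s kinetic read after compound, 140 s after agonist; Signal: Fluo-8 calcium-sensitive fluorescence; Measure: % inhibition of agonist calcium response; Controls: DMSO and EC80 PEA controls.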
MC4R antagonist = blocks human MC4R cAMP signaling; P32245; MC4R-expressing cells, MTII-stimulated cAMP, LANCE TR-FRET; inhibition, % at 6.5 µM; 360,000 compounds, 0.48% hits; AID 540295;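 active means inhibition above its plate's cutoff, the mean of tested wells on that plate plus 3 SD, cut at about 29% in these data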
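material = U2OS cells stably expressing human melanocortin 4 receptor (MC4R) | also added = Melanotan II challenge | dosing = single nominal compound dose of 6.5 µM | detection = TR-FRET with Eu-cAMP and labeled anti-cAMP, 671 nm | replication = singlicate | timing = compound 30 min, challenge 1 h, detection 1 h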
m5-HT2A agonist = activates the mouse 5-HT2A serotonin receptor | P35363 | CHO-K1 mHTR2A beta-arrestin complementation, luminescence; percent of 30 µM serotonin response | activation, % at 7.6 µM | 360,000 compounds, 0.66% hits | AID 624169;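 active means activation above a run cutoff, the mean activation of all tested compounds plus 3 SD, cut at about 14% in these data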
Target sequence (P35363 whole entry, looked up): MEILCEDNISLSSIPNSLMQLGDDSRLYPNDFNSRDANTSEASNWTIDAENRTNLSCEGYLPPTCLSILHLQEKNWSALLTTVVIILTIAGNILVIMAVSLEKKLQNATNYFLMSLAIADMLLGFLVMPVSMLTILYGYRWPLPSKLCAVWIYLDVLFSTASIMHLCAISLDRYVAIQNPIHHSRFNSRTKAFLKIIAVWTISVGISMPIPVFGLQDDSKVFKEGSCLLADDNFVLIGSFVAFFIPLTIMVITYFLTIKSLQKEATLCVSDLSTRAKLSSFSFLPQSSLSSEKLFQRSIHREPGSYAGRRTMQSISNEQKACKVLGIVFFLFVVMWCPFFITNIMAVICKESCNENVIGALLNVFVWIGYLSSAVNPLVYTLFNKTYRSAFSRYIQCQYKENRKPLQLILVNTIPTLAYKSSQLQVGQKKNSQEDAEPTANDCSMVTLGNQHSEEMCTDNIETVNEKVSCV
Beta2AR agonist = activates human beta-2 adrenergic receptor causing internalization; 340,000 compounds, 0.43% hits; AID 504454; Am2.2-beta2AR cells, FAP receptor internalization, flow cytometry; response, % (no concentration beside the values);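 active means response above a set limit, near 3 SD of response in nonfluorescent compounds, cut at about 42% in these data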
MC4R ag barr = activates human MC4R beta-arrestin recruitment; P32245; U2OS MC4R beta-arrestin complementation, luminescence; percent of melanotan II response, DMSO zero; activation, % at 8.9 µM; 360,000 compounds, 0.98% hits; AID 540308;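 active means activation above a per-plate cutoff, the mean activation of sample wells on that plate plus 3 SD, cut at about 8% in these data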
TAAR1 ag conf = human TAAR1 agonism, confirmed. shares compounds with TAAR1 agonist. activation, % at 3 µM. 2,400 compounds, 82% hits. CHO RD-HGA16 TAAR1, Fluo-8 calcium fluorescence; scaled: DMSO 0%, maximal phenethylamine 100%;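 active means activation above a cutoff set at the run's mean compound activation plus 3 SD, cut at about 39% in these data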
Ga16 ag counter = counter-screen for TAAR1 agonists: nonselective agonists in parental cells; shares compounds with TAAR1 agonist; CHO-Ga16 parental, Fluo-8 calcium fluorescence; normalized to maximal ATP response, DMSO zero; activation, % at 3 µM; 2,400 compounds, 50% hits;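 active means activation above the run cutoff, the mean activation over all tested wells plus 3 SD, cut at about 12% in these data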
TAAR1 desensitize = human TAAR1 agonist that also desensitizes the receptor | 2,400 compounds, 46% hits | inhibition, % at 3 µM | shares compounds with TAAR1 agonist | AID 651951 | CHO RD-HGA16 hTAAR1, Fluo-8 calcium, beta-PEA response inhibition;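 active means inhibition above the run cutoff, the mean inhibition of all test compounds plus 3 SD, cut at about 49% in these data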;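 further: beta-PEA stimulus applied at its EC80; loss of beta-PEA calcium signal after compound pretreatment read as receptor desensitization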
Ga16 nonsel ant = nonselective Ga16 antagonist in TAAR1 agonist counter-screen | shares compounds with TAAR1 agonist | CHO-Ga16 ATP-induced calcium, Fluo-8 fluorescence | inhibition, % at 3 µM | 2,400 compounds, 39% hits;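 active means inhibition above the plate's mean compound inhibition plus 3 SD, computed per plate, cut at about 22% in these data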
Large screens that a line does not name were inactive (follow-up assays come after a bar, where shown). Hits are enriched below; roughly 4.3% of the tested compounds scored in any of these assays.

O=C(c1cn(-c2ccccc2)nc1-c1cccs1)N1CCOCC1	none
Cc1ccc(C(=O)NCCN2C3=NC[C@@H](Cc4ccccc4)N3C[C@H]2Cc2ccc(O)cc2)cc1Br	none
CC(C)(C)C(=O)COC(=O)c1cccc(NC(=O)c2ccco2)c1	none
CC(CNC(=O)[C@@H](Cc1ccccc1)NC(=O)[C@H]1O[C@@H](n2cnc3c(=O)[nH]c(N)nc32)[C@H](O)[C@@H]1O)c1ccccc1 (some centres not stated)	none (no result: TAAR1 agonist, TAAR1 antagonist, MC4R antagonist, m5-HT2A agonist, Beta2AR agonist, MC4R ag barr) | Ga16 ag counter inactive | Ga16 nonsel ant inactive
O=c1c2ccccc2oc2cc(C#Cc3ccccn3)ccc12	none
CN(C)S(=O)(=O)c1ccc(C(=O)Nc2ccccc2C(=O)NCCCN2CCOCC2)cc1	none
CCOc1cccc(-c2c(C(=O)N/N=C/c3cccs3)nnn2-c2nonc2N)c1	TAAR1 agonist 110.1 | TAAR1 ag conf 91.4 | Ga16 ag counter 55.2 | TAAR1 desensitize inactive | Ga16 nonsel ant inactive
Cc1cc(C)nc(SCC(=O)N2CCCCC2)n1	none
Cc1ccc(S(=O)(=O)N2CCc3cc4c(cc3C2C)OCCCO4)cc1 (configuration not stated)	none
C=CCN1C(=O)/C(=C/C=C2/N(CC)c3ccc(S(=O)(=O)N(C)C)cc3N2CC)SC1=S	TAAR1 agonist 107, TAAR1 antagonist 74 | TAAR1 ag conf 90 | Ga16 ag counter 91 | TAAR1 desensitize 87 | Ga16 nonsel ant 88
O=C(CNC(=O)c1cccc(Cl)c1)N/N=C/C=C/c1ccccc1	TAAR1 agonist 46 | TAAR1 ag conf 77 | Ga16 ag counter 15 | TAAR1 desensitize 67 | Ga16 nonsel ant inactive
Cn1c(-c2ccc3c(c2)OCO3)cnc1NC(=O)CCC(=O)NCCc1ccccc1	TAAR1 agonist 46.7 | TAAR1 ag conf 40.5 | Ga16 ag counter inactive | TAAR1 desensitize inactive | Ga16 nonsel ant inactive
O=C(CNC(=O)c1ccccc1Cl)N/N=C/C=C/c1ccccc1	none (no result: TAAR1 agonist, TAAR1 antagonist) | Ga16 ag counter inactive | Ga16 nonsel ant inactive
COc1cccc(N2CCN(CC(=O)NCc3ccccc3)CC2)c1	none
CC(C)c1c(C(=O)N/N=C/c2ccc(C(F)(F)F)cc2)nnn1-c1nonc1N	TAAR1 agonist 150, TAAR1 antagonist 79 | TAAR1 ag conf 120 | Ga16 ag counter 89 | TAAR1 desensitize 80 | Ga16 nonsel ant 39
Cc1ccc(S(=O)(=O)N/N=C/c2ccc(C(=O)O)cc2)cc1	none
CN1CCN(c2nc3cc(C(F)(F)F)ccc3n3cccc23)CC1	TAAR1 agonist 61.8 (no result: Beta2AR agonist) | TAAR1 ag conf 82.7 | Ga16 ag counter 20.3 | TAAR1 desensitize inactive | Ga16 nonsel ant inactive
CC(=O)Nc1ccc2c(c1)Cc1cc(N3C(=O)C=CC3=O)ccc1-2	TAAR1 agonist 58.9, TAAR1 antagonist 51.6, Beta2AR agonist 44.5 | TAAR1 ag conf inactive | Ga16 ag counter 29.0 | TAAR1 desensitize inactive | Ga16 nonsel ant 53.6
C[C@@H]1CN(S(=O)(=O)C(C)(C)C)[C@H](CCO)/C1=C\CCO	none (no result: MC4R antagonist, m5-HT2A agonist, Beta2AR agonist, MC4R ag barr)
CCOc1cccc(-c2c(C(=O)N/N=C/c3ccoc3)nnn2-c2nonc2N)c1	TAAR1 agonist 83.3 | TAAR1 ag conf 73.1 | Ga16 ag counter 32.3 | TAAR1 desensitize inactive | Ga16 nonsel ant inactive
O=C(O)c1ccc(N/N=C/C=C/c2ccccc2)cc1	TAAR1 agonist 57 | TAAR1 ag conf inactive | Ga16 ag counter 12 | TAAR1 desensitize inactive | Ga16 nonsel ant inactive
Cc1ccc(/C=N/NC(=O)c2nnn(-c3nonc3N)c2-c2ccc3c(c2)OCO3)s1	TAAR1 agonist 81.7 | TAAR1 ag conf 97.2 | Ga16 ag counter 60.9 | TAAR1 desensitize inactive | Ga16 nonsel ant inactive
Cc1ccc(SCC(=O)Nc2ccc(N3CCN(c4ccccc4)CC3)c(F)c2)cc1	none
